Experimental data: ChEMBL document CHEMBL4257586, “Polyheteroaryl Oxazole/Pyridine-Based Compounds Selected in Vitro as G-Quadruplex Ligands Inhibit Rock Kinase and Exhibit Antiproliferative Activity” (J Med Chem, 2018)
Values joined by “and” are separate entries in the source; they are usually repeats but may differ in a detail not shown here. Equal entries are not always repeated. Active and inactive are the calls of the source. The calls are words filed in the database; no cut-off is given here.

Experiments:
Format in all cases: nucleic-acid assay
dsDNA = assay: Binding affinity to duplex 26 DNA (unknown origin) assessed as change in melting temperature at 1 uM by FRET
Quadruplex DNA [1] = assay: Binding affinity to 6-FAM labeled human telomeric F21T G-quadruplex DNA assessed as change in melting temperature at 1 uM in K+ rich buffer (10 mM KCl, 90 mM LiCl, 10 mM Li cacodylate) by FRET assay
Method in brief: (§1)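 FRET melting in duplicate. Dual-labelled oligo (6-FAM/TAMRA) at 0.2 μM with ligand at 1 μM, in 10 mM Li cacodylate pH 7.2. Buffer was 10 mM KCl + 90 mM LiCl for F21T and 1 mM KCl + 99 mM LiCl for FMycT. Sample annealed 90 °C 5 min, cooled to 4 °C overnight. Equilibrated 5 min at 25 °C, then ramped 0.5 °C/min to 95 °C. FAM read 492/516 nm, normalized; Tm taken at the fitted inflection point.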

Quadruplex DNA [2] = assay: Binding affinity to 6-FAM labeled human proto-oncogene sequence FMycT G-quadruplex DNA assessed as change in melting temperature at 1 uM in presence of K+ buffer (1 mM KCl, 99 mM LiCl, 10 mM Li cacodylate) by FRET assay; method in brief: as §1

Row | Compound | Activity (dsDNA) | ΔTm (Quadruplex DNA [1]) | ΔTm (Quadruplex DNA [2])
1 | c1ccc(-c2ncc(-c3cccc(-c4cnc(-c5ccccn5)o4)n3)o2)nc1 | inactive |  | 
2 | c1cc(-c2cnco2)nc(-c2ncc(-c3cc(OCCN4CCCCC4)cc(-c4cnc(-c5cccc(-c6cnco6)n5)o4)n3)o2)c1 | inactive | 5 to 7 °C | 2.5 to 4.3 °C
3 | c1cc(-c2cnc(-c3cccc(-c4cnco4)n3)o2)nc(-c2cnc(-c3cccc(-c4cnco4)n3)o2)c1 | inactive | 5 to 7 °C | 2.5 to 4.3 °C
4 | CN(C)CCOc1cc(-c2cnc(-c3cccc(-c4cnco4)n3)o2)nc(-c2cnc(-c3cccc(-c4cnco4)n3)o2)c1 | inactive | 5 to 7 °C | 2.5 to 4.3 °C

Results, then the compound that gave them:

Row | Activity (dsDNA) | ΔTm (Quadruplex DNA [1]) | ΔTm (Quadruplex DNA [2]) | Compound
5 | inactive | 5.3 °C | 1.8 to 2.9 °C | c1ccc(-c2cnc(-c3cccc(-c4ncc(-c5ccccn5)o4)n3)o2)nc1
6 | inactive | 11.6 °C and 11 °C | 1.8 to 2.9 °C | CN(C)CCOc1cc(-c2ncc(-c3ccccn3)o2)nc(-c2ncc(-c3ccccn3)o2)c1
